Assay outcomes from PubChem BioAssay.
LMPTP block = LMPTP (human) inhibition | AID 651560 | 0.22% of 360,000 active | inhibition, % at 20 µM | recombinant LMPTP-A, OMFP fluorogenic substrate, fluorescence intensity;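 active = compounds that cut the enzyme signal by at least half of the control window in the single-dose screen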
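material = LMPTP-A | quantity = 0.625 nM enzyme | reagent = OMFP substrate, 400 µM final | buffer or medium = Bis-Tris pH 6.0, DTT, detergent | detection = endpoint fluorescence intensity from OMFP dephosphorylation | dosing = single 20 µM dose | read-out basis = % inhibition relative to no-enzyme and uninhibited control wells | control set = no-enzyme and uninhibited controls | timing = 50 min at room temperature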
SUMO1-SIM PPI = SUMO1-SIM interaction modulation; inhibition, % at 20 µM; 0.33% of 360,000 active; SUMO1 binding to a labelled peptide, TR-FRET, 1 h; P63165; in the data active = inhibition above about 37%
DNMT1 block = inhibitors of human DNMT1. P26358. DNMT1 molecular beacon, Hinp1I cleavage, fluorescence. inhibition (reported as % activation of signal), % at 10 µM. 0.83% of 360,000 active. AID 588458; in the data active = inhibition above about 50%
Target sequence (P26358 504-1616 limits assumed): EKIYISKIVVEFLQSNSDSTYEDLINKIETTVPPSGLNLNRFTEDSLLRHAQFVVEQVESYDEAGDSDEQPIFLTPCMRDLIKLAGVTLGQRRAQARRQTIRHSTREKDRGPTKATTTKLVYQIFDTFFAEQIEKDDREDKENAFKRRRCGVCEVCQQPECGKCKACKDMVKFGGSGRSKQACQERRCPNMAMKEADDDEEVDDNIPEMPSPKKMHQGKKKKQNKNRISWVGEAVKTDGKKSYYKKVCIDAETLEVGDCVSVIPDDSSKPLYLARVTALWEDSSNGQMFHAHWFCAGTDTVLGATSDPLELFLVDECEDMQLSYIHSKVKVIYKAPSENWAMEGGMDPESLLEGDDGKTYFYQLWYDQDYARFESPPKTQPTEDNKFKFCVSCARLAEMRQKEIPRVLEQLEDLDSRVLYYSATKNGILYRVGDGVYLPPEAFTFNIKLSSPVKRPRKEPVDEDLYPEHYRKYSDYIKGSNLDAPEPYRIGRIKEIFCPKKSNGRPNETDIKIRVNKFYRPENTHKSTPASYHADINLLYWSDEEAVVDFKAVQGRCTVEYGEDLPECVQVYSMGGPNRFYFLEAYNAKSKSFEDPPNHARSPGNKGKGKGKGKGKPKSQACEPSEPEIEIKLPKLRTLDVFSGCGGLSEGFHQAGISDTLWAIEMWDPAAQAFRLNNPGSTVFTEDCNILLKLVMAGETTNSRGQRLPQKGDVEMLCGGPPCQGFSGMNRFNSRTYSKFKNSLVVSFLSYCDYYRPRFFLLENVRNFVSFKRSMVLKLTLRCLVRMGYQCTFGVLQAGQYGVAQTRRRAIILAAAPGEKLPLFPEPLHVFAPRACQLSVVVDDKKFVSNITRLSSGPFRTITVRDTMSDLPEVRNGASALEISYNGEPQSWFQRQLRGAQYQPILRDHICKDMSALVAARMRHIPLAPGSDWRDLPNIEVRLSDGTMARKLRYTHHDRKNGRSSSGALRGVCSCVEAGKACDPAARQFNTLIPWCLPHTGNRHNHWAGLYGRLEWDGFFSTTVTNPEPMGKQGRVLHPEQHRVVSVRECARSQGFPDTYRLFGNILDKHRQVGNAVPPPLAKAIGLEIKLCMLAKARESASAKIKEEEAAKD
Scp1 inh = blocks human Scp-1 phosphatase activity; Q9GZU7; Recombinant Scp1, phosphopeptide, malachite green phosphate absorbance; inhibition, % at 20 µM; 0.88% of 340,000 active; AID 493091;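 active = inhibition above about 50% at 20 µM, limit read from the data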
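assay system = SCP-1 phosphatase catalytic domain, residues 76-261 | buffer or medium = 50 mM Tris acetate pH 5.5, 0.005% Tween-20, 10 mM MgCl2 | incubation = enzyme reaction 45 min at room temperature, colour 5 min, stabilisation 30 min | signal = Phosphate-binding colour reagent, absorbance read at 630 nm | measure = % inhibition at 20 µM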
Casp6 inh = inhibitors of human caspase-6. AID 686996. purified caspase-6, Z-VEID-R110 cleavage fluorescence. 0.53% of 350,000 active. inhibition, % at 12.5 µM. P55212;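 active = mean inhibition across replicates at least about 35%, with every replicate also reaching that limit, limit read from the data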
STEP inh = blocks human striatal-enriched tyrosine phosphatase. recombinant STEP, OMFP fluorogenic substrate, fluorescence. inhibition, % at 20 µM. 0.25% of 360,000 active. AID 588621;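 active = inhibition at 20 µM, scaled per plate between control wells, above about 37%, limit read from the data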
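medium = Bis-Tris buffer pH 6.0, 2.5 mM DTT, 0.005% Tween 20 | test system = STEP (striatal-enriched tyrosine phosphatase) enzyme, cell-free | measure = normalized % inhibition | compound dosing = 20 µM, 1% DMSO | also added = 25 µM OMFP | schedule = reaction 20 min, ambient temperature | measured by = fluorescence read at 480 nm ex / 540 nm em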
Beacon interf DR = shows spectral interference in the DNMT1 beacon assay; AID 602382; 200 tested, under 10 active; molecular beacon fluorescence, spectral interference counter-screen; shares compounds with DNMT1 block; IC50, µM; call rule not given here
DNMT1 inh conf = DNMT1 inhibition confirmation, single concentration; shares compounds with DNMT1 block; DNMT1 molecular beacon HinP1I cleavage, fluorescence; inhibition, % at 10 µM; 8% of 2,300 active; AID 602385;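 active = average inhibition of at least 30% in the single-concentration confirmation test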
Beacon interf = counter-screen for DNMT1 inhibitors: spectral interference; 1% of 2,300 active; DNMT1 molecular beacon spectral interference counterscreen, fluorescence 485/520; shares compounds with DNMT1 block; activation (fluorescence interference), % at 10 µM; AID 602387;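 active = activation of at least 30% at 10 µM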;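 note: DNMT1 catalytic domain with a HinP1I cleavage step and a FAM/dabcyl DNA beacon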
Large screens that a line does not name were inactive (follow-up assays come after a bar, where shown). Compounds with a hit are over-represented: about 1.7% of the library has one in this group of screens.

Cc1ccc(C(=O)C(C)OC(=O)CCN=C2NS(=O)(=O)c3ccccc32)cc1 (stereo not given)	none
O=C(N/N=C/c1cn(Cc2cccc(F)c2)c2ccccc12)c1cc(O)cc(O)c1	SUMO1-SIM PPI 53, DNMT1 block 93, Scp1 inh 77, Casp6 inh 57, STEP inh 98 | Beacon interf DR inactive | DNMT1 inh conf 121 | Beacon interf inactive
CC(C)(CCc1ccccn1)C(=O)C(CCc1ccccn1)CCc1ccccn1	none
Cc1ccc(CSc2nnc(SCC(=O)N/N=C/C=C/c3ccccc3[N+](=O)[O-])s2)cc1	none
COC(=O)[C@@]1(Cc2ccc(OC)cc2)[C@H]2c3cc(C(=O)N(C)C)n(Cc4ccc(OC(F)(F)F)cc4)c3C[C@H]2CN1C(=O)c1ccccc1	none (no result: LMPTP block, SUMO1-SIM PPI, DNMT1 block, Casp6 inh, STEP inh)
Cc1ccc(NC(=O)N/C=C/c2ccco2)c(C)c1	none (no result: Casp6 inh)
O=C(NN1CCOCC1)c1c(-c2ccccc2)sc2ccccc12	none
Cc1ccc(OCCn2ncc3ccccc3c2=O)c(C)c1	DNMT1 block 51 | DNMT1 inh conf inactive | Beacon interf inactive
COc1ccc(-c2csc3ncn(-c4ccc(C)cc4)c(=O)c23)cc1OC	none
Cc1ccc(Cc2cnc(NC(=O)/C(C#N)=C/c3ccc(-c4ccc([N+](=O)[O-])cc4)o3)s2)cc1	DNMT1 block 52 | DNMT1 inh conf inactive | Beacon interf inactive
Cc1onc(-c2ccccc2)c1NC(=O)Nc1c(-c2ccccc2)noc1C	none
CN1Cc2sc(NC(=S)NC(=O)c3ccccc3)c(C#N)c2CC1(C)C	none (no result: LMPTP block, SUMO1-SIM PPI, DNMT1 block, STEP inh)
Cc1cc(=O)[nH]c(N/N=C/CCc2ccccc2)n1	DNMT1 block 56 | DNMT1 inh conf inactive | Beacon interf inactive
O=C(CC1C[C@H](C(=O)N2CCCCC2)[C@@]2(CCc3ccccc3)c3[nH]c4ccccc4c3CCN2C1=O)NCCC1=CCCCC1 (stereo not given in full)	DNMT1 block 60 | DNMT1 inh conf inactive | Beacon interf inactive
CCOc1ccc2noc3c2c1C(=O)c1ccccc1-3	DNMT1 block active (no result: Casp6 inh) | DNMT1 inh conf 140 | Beacon interf 134
COc1cc(NC(=O)c2ccccc2)ccc1NC(=O)c1cc2ccccc2o1	none
C[C@@H]1CCCCO[C@@H](CN(C)C(=O)CCC(F)(F)F)[C@@H](C)CN([C@H](C)CO)C(=O)c2cc(NS(=O)(=O)c3ccc(Cl)cc3)ccc2O1	none (no result: LMPTP block, SUMO1-SIM PPI, DNMT1 block, Scp1 inh, STEP inh)
Cc1c(NS(=O)(=O)c2cc(C(=O)OCC(=O)c3ccccc3F)ccc2Cl)c(=O)n(-c2ccccc2)n1C	DNMT1 block 63 (no result: Scp1 inh) | DNMT1 inh conf inactive | Beacon interf inactive
CCOC(=O)CC(=O)CSc1nc2c(c(C)c1C#N)CCC2	none (no result: Casp6 inh)
COc1ccccc1C1=NC(c2ccc(F)cc2)N=C1C (stereo not given)	DNMT1 block 74 | DNMT1 inh conf inactive | Beacon interf inactive
O=C1c2ccccc2C(=O)N1CCOc1ccccc1	none (no result: Casp6 inh)
c1ccc(-n2cnc3ccccc32)nc1	none
CCCCn1c(SCC(=O)NC2CCCC2)nnc1-c1ccco1	none
CCCNC(=O)Cn1c(=O)oc2cc(S(=O)(=O)N3CCCC3)ccc21	none
CCOc1ccc(NC(=S)Nc2ccc3nsnc3c2)cc1	SUMO1-SIM PPI 50, DNMT1 block 85 (no result: Casp6 inh) | DNMT1 inh conf inactive | Beacon interf inactive
CCc1cc2c(=O)c(-c3cnn(-c4ccccc4)c3)c(C)oc2cc1OCC(=O)Nc1cccc(C)c1	DNMT1 block 61 | DNMT1 inh conf inactive | Beacon interf inactive
COCc1cc(C)nc(SCC(=O)Nc2ccc(N3CCOCC3)cc2)c1C#N	none
C[C@@H]1CN([C@H](C)CO)C(=O)c2cc(C#CC3CC3)cnc2O[C@H]1CN(C)S(C)(=O)=O	none (no result: Scp1 inh)
CCNS(=O)(=O)c1ccc(OCCNS(C)(=O)=O)cc1	none
O=C1COc2ccc(C(=O)COC(=O)/C=C/c3ccc(Br)o3)cc2N1	LMPTP block 71, SUMO1-SIM PPI 81, DNMT1 block 100, Scp1 inh 81 | Beacon interf DR inactive | DNMT1 inh conf inactive | Beacon interf inactive
Cc1ccsc1CNCc1cc(Cl)ccc1O	none
Cc1ccc(Cn2c(/C=C/c3ccco3)nc3ccccc32)cc1	DNMT1 block 76 (no result: Casp6 inh) | DNMT1 inh conf inactive | Beacon interf inactive
O=C(Nc1cccc(S(=O)(=O)N2CCOCC2)c1)c1cnn2c(C(F)F)cc(-c3ccccc3)nc12	none
CN1C(=S)N(c2ccccc2)C(=O)/C1=C/c1ccco1	none (no result: Casp6 inh)
C=CCN(c1nc(C)cc(OC)n1)S(=O)(=O)c1ccc(C)cc1	DNMT1 block 97 | DNMT1 inh conf inactive | Beacon interf inactive
O=C(O)C1Oc2cc3ccccc3cc2O1	DNMT1 block 55, Casp6 inh 55 | DNMT1 inh conf inactive | Beacon interf inactive
CC(=O)c1ccc(-n2nnnc2SCC(=O)NC2CCCCC2)cc1	DNMT1 block 68 | DNMT1 inh conf inactive | Beacon interf inactive
CCOc1ccc2oc(C(=O)Nc3nccs3)c(C)c2c1	DNMT1 block 68 | DNMT1 inh conf inactive | Beacon interf inactive
Cc1cc(C)cc(CC(=O)N2CCC2(C)C(=O)NS(=O)(=O)c2ccccc2Cl)c1 (stereo not given)	none (no result: Scp1 inh)
N#C[C@@H]1[C@H](c2ccccc2)[C@H](CO)N1C(=O)c1cccnc1	none (no result: LMPTP block, SUMO1-SIM PPI, DNMT1 block, Scp1 inh, STEP inh)
CC1(C)CCCN(C(=O)c2coc(=O)c(Br)c2)C1	LMPTP block 54, DNMT1 block 87, Scp1 inh 96, STEP inh 97 (no result: Casp6 inh) | Beacon interf DR inactive | DNMT1 inh conf 103 | Beacon interf inactive
Cc1cc(C)nc(Nc2ccc(Br)cc2C(=O)O)n1	DNMT1 block 55 | DNMT1 inh conf inactive | Beacon interf inactive
O=c1[nH]c(C(Cl)Cl)nc2sc3c(c12)CCN(Cc1ccccc1)C3	LMPTP block 77, DNMT1 block 87 | DNMT1 inh conf inactive | Beacon interf inactive
O=C(O)c1ccc2c(c1)C(=O)/C(=C\c1ccco1)C2=O	DNMT1 block 80, Scp1 inh 54, Casp6 inh 41 | DNMT1 inh conf inactive | Beacon interf inactive
